pIC50: −log10 of the molar value. The source made the active and inactive calls. The calls are words filed in the database; no cut-off is given here.
Experiments:
[1] = biological target: T1, Aldo-keto reductase family 1 member C3 (Homo sapiens, UniProt P42330); experiment: Inhibition of human 17beta-HSD5 expressed in HEK293 cells using androstenedione as substrate assessed as testosterone synthesis after 4 hrs; format: cell-based
T1 sequence (P42330 whole entry): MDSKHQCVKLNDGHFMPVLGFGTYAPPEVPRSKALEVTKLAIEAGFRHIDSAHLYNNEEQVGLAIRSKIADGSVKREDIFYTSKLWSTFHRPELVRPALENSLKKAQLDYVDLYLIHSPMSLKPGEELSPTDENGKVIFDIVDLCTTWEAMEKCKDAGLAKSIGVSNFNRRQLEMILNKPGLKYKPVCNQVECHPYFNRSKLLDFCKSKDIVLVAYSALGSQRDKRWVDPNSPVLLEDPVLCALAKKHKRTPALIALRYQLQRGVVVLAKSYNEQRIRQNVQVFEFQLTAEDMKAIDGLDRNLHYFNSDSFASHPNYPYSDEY
Outline: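 HEK293 cells stably expressing human 17β-HSD5 were seeded at 2×10^4 cells/well in D-MEM/10% FBS and incubated overnight at 37 °C, 5% CO2. Androstenedione (final 300 nmol/mL) was added with compound. After 4 h, supernatant testosterone was measured by DELFIA immunoassay.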

[2] = Plasma concentration in ICR mouse at 30 mg/kg, po after 4 hrs by HPLC analysis; format: ADME, organism-based; design: dose 30 mg/kg, route oral
Outline: (§1)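 ICR mice were dosed orally, and blood was collected 1 or 4 h later. Compound was extracted from plasma with acetonitrile and quantified by HPLC.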

[3] = Plasma concentration in ICR mouse at 30 mg/kg, po after 1 hr by HPLC analysis; format: ADME, organism-based; design: dose 30 mg/kg, route oral; outline: as §1
[4] = Permeability of the compound after 2 hrs at pH 6.5 by PAMPA; format: ADME; details: read-out: permeability
Outline: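 PAMPA used a donor at pH 6.5 (universal buffer, 10% DMSO, typical final sample 50 μM, filtered) and an acceptor at pH 7.4, separated by a filter coated with 20% lecithin in dodecane. Plates were incubated at 25 °C for 2 h under saturated humidity. Both compartments were quantified by UV spectrum (270-400 nm) against standards, with a mass balance correction; Pe was then calculated.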

[5] = Solubility of the compound at pH 6.8; format: physicochemical; details: buffer
Outline: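 A 10 mM DMSO solution (13 μL) was added to 1 mL of Japanese Pharmacopoeia second disintegration fluid (pH 6.8) and shaken at 25 °C for 20 h. Solubility was calculated from the LC peak-area ratio of sample to standard.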

Cytochrome P450 2C9 = Cytochrome P450 2C9 (Homo sapiens, UniProt P11712); experiment: Inhibition of CYP2C9 (unknown origin); format: ADME
Sequence of Cytochrome P450 2C9 (P11712 whole entry): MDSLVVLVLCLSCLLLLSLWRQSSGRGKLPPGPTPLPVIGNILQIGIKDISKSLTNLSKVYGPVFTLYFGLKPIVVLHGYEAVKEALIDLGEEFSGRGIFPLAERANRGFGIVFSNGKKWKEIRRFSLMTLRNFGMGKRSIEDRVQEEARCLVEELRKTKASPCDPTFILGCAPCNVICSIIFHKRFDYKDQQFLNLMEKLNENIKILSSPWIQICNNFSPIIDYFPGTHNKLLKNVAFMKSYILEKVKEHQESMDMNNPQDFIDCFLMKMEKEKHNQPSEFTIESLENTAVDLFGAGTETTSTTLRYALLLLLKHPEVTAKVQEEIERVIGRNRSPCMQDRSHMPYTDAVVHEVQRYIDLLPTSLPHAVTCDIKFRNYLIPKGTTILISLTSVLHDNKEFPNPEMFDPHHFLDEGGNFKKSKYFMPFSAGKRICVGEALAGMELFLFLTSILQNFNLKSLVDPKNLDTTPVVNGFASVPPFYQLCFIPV

Cytochrome P450 2D6 = Cytochrome P450 2D6 (Homo sapiens, UniProt P10635); experiment: Inhibition of CYP2D6 (unknown origin); format: ADME
Sequence of Cytochrome P450 2D6 (P10635 whole entry): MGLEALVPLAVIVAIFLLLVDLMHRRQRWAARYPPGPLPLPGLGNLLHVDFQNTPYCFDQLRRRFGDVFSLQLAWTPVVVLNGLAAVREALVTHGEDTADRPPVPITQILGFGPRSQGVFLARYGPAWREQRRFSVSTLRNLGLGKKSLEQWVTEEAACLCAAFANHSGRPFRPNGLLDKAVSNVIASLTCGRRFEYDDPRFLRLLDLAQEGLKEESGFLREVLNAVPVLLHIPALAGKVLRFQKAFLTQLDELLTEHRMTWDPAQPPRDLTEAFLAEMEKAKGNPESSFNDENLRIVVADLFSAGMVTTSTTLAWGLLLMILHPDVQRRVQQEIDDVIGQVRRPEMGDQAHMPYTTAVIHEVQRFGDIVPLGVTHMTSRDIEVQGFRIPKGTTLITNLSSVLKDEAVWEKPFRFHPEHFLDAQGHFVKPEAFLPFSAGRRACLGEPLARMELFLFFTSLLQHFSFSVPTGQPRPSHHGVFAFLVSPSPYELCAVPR

[6] = Tmax in Sprague-Dawley rat at 1 mg/kg, po; format: ADME, organism-based; design: dose 1 mg/kg, route oral; details: in vivo
Outline: (§2)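 Male Sprague-Dawley rats aged 8 weeks received a single 1 mg/kg dose. The iv vehicle was saline with 15% DMF and 20% PEG 400; the oral vehicle was water with 10% DMF and 10% propylene glycol. Blood was sampled at multiple times up to 24 h and spun at 16,000 g for 2 min at 4 °C. Plasma drug was measured by HPLC-MS/MS.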

Cytochrome P450 1A2 = biological target: T2, Cytochrome P450 1A2 (Homo sapiens, UniProt P05177); experiment: Inhibition of CYP1A2 (unknown origin); format: ADME
T2 sequence (P05177 whole entry): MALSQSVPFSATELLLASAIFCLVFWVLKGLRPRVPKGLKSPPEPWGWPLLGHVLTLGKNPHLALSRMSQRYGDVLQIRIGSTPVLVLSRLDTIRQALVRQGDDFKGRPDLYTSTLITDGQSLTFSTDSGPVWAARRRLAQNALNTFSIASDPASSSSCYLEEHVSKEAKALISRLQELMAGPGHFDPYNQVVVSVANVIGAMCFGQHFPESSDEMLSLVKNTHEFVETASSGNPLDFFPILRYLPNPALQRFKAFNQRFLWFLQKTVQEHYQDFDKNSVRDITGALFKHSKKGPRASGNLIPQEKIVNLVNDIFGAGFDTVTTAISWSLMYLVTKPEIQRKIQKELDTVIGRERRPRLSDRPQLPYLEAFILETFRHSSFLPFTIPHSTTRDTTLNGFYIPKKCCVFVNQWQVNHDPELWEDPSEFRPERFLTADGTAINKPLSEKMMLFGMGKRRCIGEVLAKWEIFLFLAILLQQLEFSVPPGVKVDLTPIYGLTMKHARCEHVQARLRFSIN

[7] = biological target: Voltage-gated inwardly rectifying potassium channel KCNH2 (Homo sapiens, UniProt Q12809); experiment: Inhibition of human ERG channel by Rb efflux assay
Sequence of Voltage-gated inwardly rectifying potassium channel KCNH2 (Q12809 whole entry): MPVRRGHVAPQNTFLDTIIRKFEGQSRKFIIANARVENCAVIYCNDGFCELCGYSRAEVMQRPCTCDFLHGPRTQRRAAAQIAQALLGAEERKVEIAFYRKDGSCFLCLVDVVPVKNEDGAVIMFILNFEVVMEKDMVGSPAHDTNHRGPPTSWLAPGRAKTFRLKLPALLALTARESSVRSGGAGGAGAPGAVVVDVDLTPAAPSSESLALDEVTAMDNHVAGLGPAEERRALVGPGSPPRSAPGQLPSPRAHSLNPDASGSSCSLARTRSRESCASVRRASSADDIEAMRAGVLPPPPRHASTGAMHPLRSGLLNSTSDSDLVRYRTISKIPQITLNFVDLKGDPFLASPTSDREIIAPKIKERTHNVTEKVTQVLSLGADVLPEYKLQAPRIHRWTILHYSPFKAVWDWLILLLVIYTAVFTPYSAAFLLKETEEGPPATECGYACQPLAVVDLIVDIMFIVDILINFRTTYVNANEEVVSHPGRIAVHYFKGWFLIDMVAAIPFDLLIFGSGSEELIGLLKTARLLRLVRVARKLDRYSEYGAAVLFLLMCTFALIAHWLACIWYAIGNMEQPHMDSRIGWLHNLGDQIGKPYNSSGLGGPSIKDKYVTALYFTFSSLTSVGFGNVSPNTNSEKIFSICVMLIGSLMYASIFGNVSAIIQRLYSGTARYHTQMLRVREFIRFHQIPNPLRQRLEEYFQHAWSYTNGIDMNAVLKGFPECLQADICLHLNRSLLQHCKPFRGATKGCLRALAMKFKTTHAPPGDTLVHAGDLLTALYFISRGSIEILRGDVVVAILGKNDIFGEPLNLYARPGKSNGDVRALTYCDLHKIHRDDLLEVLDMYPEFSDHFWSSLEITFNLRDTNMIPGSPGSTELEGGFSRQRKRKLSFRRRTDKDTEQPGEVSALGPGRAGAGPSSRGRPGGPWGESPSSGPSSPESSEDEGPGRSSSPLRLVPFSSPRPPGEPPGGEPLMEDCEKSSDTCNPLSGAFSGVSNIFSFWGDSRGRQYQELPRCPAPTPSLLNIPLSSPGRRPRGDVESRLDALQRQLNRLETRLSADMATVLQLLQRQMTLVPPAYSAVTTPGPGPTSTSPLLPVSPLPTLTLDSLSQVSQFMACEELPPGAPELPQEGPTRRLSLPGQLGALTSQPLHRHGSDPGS

[8] = Cmax in Sprague-Dawley rat at 1 mg/kg, po; format: ADME, organism-based; design: dose 1 mg/kg, route oral; details: in vivo; outline: as §2
[9] = Volume of distribution at steady state in Sprague-Dawley rat at 1 mg/kg, iv; format: ADME, organism-based; design: dose 1 mg/kg, route intravenous; details: in vivo, read-out: Vdss; outline: as §2
Mus musculus [10] = experiment: Inhibition of androstenedione-induced testosterone production in tumor of human CWR22R cells xenografted in BALB/c athymic nude mouse at 10 mg/kg, po treated 1 hr prior to androstenedione-challenge measured after 2 hrs; format: functional, organism-based; design: dose 10 mg/kg
Outline: (§3)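 Male BALB/c athymic nude mice aged 4-6 weeks were castrated, then given subcutaneous CWR22R tumor cells (protease-digested fragments in RPMI 1640/20% FBS mixed 1:1 with Matrigel) into each flank. About 3 weeks later, size-matched mice were randomized (n = 4/group) and dosed orally. Androstenedione (1 ng/100 mm3 tumor) was injected intratumorally 1 h post-dose. Tumors were removed at 2 h, homogenized in 200 mmol/L phosphate pH 7.4, and extracted with tert-butyl methyl ether; testosterone was read by DELFIA.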

[11] = biological target: T1, Aldo-keto reductase family 1 member C3; experiment: Inhibition of human AKR1C3-mediated 9,10-phenanthrenequinone reduction after 10 to 20 mins by spectrophotometry in presence of NADPH
Outline: (§4)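 Purified human AKR1C enzyme (final 10 μg/mL) was mixed with 9,10-phenanthrenequinone (4 μmol/L), NADPH (200 μmol/L) and compound in 100 mM potassium phosphate pH 6.0, at room temperature for 10-20 min. NADPH absorbance was read at 340 nm and normalized to no-enzyme (0%) and no-compound (100%) controls. IC50 was obtained by Sigmoid-Emax nonlinear regression.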

[12] = Half life in Sprague-Dawley rat at 1 mg/kg, iv; format: ADME, organism-based; design: dose 1 mg/kg, route intravenous; details: in vivo; outline: as §2
Cytochrome P450 2C19 = Cytochrome P450 2C19 (Homo sapiens, UniProt P33261); experiment: Inhibition of CYP2C19 (unknown origin); format: ADME
Sequence of Cytochrome P450 2C19 (P33261 whole entry): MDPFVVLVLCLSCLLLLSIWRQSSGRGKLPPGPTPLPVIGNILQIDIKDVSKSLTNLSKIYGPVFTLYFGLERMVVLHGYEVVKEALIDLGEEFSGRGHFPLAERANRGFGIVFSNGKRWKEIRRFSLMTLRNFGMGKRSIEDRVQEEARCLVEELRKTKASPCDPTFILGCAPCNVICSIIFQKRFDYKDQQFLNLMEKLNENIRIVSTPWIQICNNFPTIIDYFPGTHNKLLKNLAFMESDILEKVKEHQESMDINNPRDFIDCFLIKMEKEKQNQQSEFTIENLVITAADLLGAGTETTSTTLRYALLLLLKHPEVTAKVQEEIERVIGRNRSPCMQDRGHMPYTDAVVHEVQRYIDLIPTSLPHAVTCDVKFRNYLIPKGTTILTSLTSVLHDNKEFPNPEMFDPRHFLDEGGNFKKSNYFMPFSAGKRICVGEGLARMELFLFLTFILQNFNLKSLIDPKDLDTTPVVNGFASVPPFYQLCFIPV

[13] = AUC (0 to 24 hrs) in Sprague-Dawley rat at 1 mg/kg, iv; format: ADME, organism-based; design: time < 24 hr, dose 1 mg/kg, route intravenous; details: plasma; outline: as §2
[14] = biological target: T3, Aldo-keto reductase family 1 member C2 (Homo sapiens, UniProt P52895); experiment: Inhibition of human AKR1C2-mediated 9,10-phenanthrenequinone reduction after 10 to 20 mins by spectrophotometry in presence of NADPH; outline: as §4
T3 sequence (P52895 whole entry): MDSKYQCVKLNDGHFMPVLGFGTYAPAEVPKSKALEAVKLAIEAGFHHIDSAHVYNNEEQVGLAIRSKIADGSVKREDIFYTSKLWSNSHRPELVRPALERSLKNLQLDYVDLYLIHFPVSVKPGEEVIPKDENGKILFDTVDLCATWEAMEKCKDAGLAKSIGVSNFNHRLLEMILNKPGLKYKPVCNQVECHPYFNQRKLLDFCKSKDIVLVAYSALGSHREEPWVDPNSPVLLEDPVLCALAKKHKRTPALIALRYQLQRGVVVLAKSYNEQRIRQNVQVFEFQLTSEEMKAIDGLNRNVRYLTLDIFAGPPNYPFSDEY

Cytochrome P450 3A4 = Cytochrome P450 3A4 (Homo sapiens, UniProt P08684); experiment: Inhibition of CYP3A4 (unknown origin) using nifedipine as substrate; format: ADME
Sequence of Cytochrome P450 3A4 (P08684 whole entry): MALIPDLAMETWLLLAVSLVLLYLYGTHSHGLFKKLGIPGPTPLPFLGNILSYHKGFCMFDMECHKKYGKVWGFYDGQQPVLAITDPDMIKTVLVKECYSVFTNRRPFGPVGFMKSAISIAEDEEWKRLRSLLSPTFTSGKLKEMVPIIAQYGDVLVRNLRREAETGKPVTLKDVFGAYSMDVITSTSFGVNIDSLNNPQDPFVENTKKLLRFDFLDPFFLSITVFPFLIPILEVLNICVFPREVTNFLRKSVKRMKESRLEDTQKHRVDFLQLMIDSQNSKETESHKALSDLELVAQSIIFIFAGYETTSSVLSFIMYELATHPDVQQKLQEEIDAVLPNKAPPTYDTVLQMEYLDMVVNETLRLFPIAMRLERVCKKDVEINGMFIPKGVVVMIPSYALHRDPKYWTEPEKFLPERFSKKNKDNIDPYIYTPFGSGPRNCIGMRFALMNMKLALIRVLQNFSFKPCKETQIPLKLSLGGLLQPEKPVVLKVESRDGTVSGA

[15] = Oral bioavailability in Sprague-Dawley rat at 1 mg/kg; format: ADME, organism-based; details: in vivo; outline: as §2
[16] = Total clearance in Sprague-Dawley rat at 1 mg/kg, iv; format: ADME, organism-based; design: dose 1 mg/kg, route intravenous; details: in vivo; outline: as §2
Mus musculus [17] = experiment: Inhibition of androstenedione-induced testosterone production in tumor of human CWR22R cells xenografted in po dosed BALB/c athymic nude mouse treated 1 hr prior to androstenedione-challenge measured after 2 hrs; format: functional, organism-based; outline: as §3
[18] = biological target: T1, Aldo-keto reductase family 1 member C3; experiment: Inhibition of human 17beta-HSD5 expressed in human CWR22R cells using androstenedione as substrate assessed as testosterone synthesis after 4 hrs; format: cell-based
Outline: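 CWR22R cells were seeded at 2×10^4 cells/well in RPMI-1640/10% FBS and incubated overnight at 37 °C, 5% CO2. Compound was added with androstenedione (final 300 nmol/mL). After 4 h, supernatant testosterone was quantified by DELFIA.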

[19] = AUC (0 to 24 hrs) in Sprague-Dawley rat at 1 mg/kg, po; format: ADME, organism-based; design: time < 24 hr, dose 1 mg/kg, route oral; details: plasma; outline: as §2

With `CC(=O)CC1CCN(C(=O)c2cc3ccccc3[nH]2)CC1` as the compound, how does the pIC50 [1] read?
The pIC50 was 7.89.

With `CC(O)CC1CCN(C(=O)c2cc3ccccc3[nH]2)CC1` (centres undefined) as the compound, how does the pIC50 [1] read?
Its pIC50 is 7.92.

With `Cc1ccc2[nH]c(C(=O)N3CCC(CC(=O)O)CC3)cc2c1` as the compound, how does the pIC50 [1] read?
The pIC50 was under 5.00.

With `O=C(c1cc2ccccc2[nH]1)N1CCCC(CCO)C1` (centres undefined) as the compound, how does the pIC50 [1] read?
Its pIC50 is 5.68.

With `O=C(NCCCCCO)c1cc2ccccc2[nH]1` as the compound, how does the pIC50 [1] read?
Its pIC50 is 5.92.

With `COCCC1CCN(C(=O)c2cc3ccccc3[nH]2)CC1` as the compound, how does the pIC50 [1] read?
The pIC50 was 7.48.

Which results are given for `CC(C)(O)CC1CCN(C(=O)c2cc3ccccc3[nH]2)CC1`?
concentration at 4 h [2]: < 100 nM; concentration at 1 h [3]: 2610 nM; pIC50 [1]: 8.68; Papp at 2 h [4]: 26 ×10⁻⁶ cm/s; solubility [5]: > 100 µM

With `O=C(c1cc2ccccc2[nH]1)N1CCC(CCO)C1` (centres undefined) as the compound, how does the pIC50 [1] read?
The pIC50 was 5.96.

With `Cc1ccc2[nH]c(C(=O)N3CCC(CCCO)CC3)cc2c1` as the compound, how does the pIC50 [1] read?
The pIC50 was 6.80.

With `O=C(c1cc2ccccc2[nH]1)N1CC(CCO)C1` as the compound, how does the pIC50 [1] read?
The pIC50 was 6.85.

What does the source list for `Cc1ccc2[nH]c(C(=O)N3CCC(CC(C)(C)O)CC3)cc2c1`?
pIC50 (Cytochrome P450 2C9): < 4.60; concentration at 4 h [2]: 3100 nM; pIC50 (Cytochrome P450 2D6): < 4.60; concentration at 1 h [3]: 10900 nM; Tmax [6]: 30 min; pIC50 [1]: 9.47; pIC50 (Cytochrome P450 1A2): < 4.60; pIC50 [7]: < 4.00; Cmax [8]: 180 ng/mL; Papp at 2 h [4]: > 30 ×10⁻⁶ cm/s; Vd [9]: 1.7 L/kg; inhibition (Mus musculus [10]): Active; pIC50 [11]: 7.62; half-life [12]: 27.6 min; pIC50 (Cytochrome P450 2C19): < 4.60; AUC(0-t) at 24 h [13]: 395 ng·h/mL; pIC50 [14]: < 4.70; pIC50 (Cytochrome P450 3A4): < 4.00; bioavailability [15]: 65%; clearance [16]: 42 mL/min/kg; inhibition (Mus musculus [17]): Dose-dependent effect; solubility [5]: > 100 µM; pIC50 [18]: 8.72; AUC(0-t) at 24 h [19]: 255 ng·h/mL

With `Cc1ccc2[nH]c(C(=O)N3CCN(CCO)CC3)cc2c1` as the compound, how does the pIC50 [1] read?
Its pIC50 is 6.11.

With `O=C(c1cc2ccccc2[nH]1)N1CCCCC1CCO` (centres undefined) as the compound, how does the pIC50 [1] read?
Its pIC50 is 6.64.

With `Cc1ccc2[nH]c(C(=O)N3CC=CCC3)cc2c1` as the compound, how does the pIC50 [1] read?
Its pIC50 is 5.55.

With `Cc1ccc2[nH]c(C(=O)N3CCC(CO)CC3)cc2c1` as the compound, how does the pIC50 [1] read?
The pIC50 was 6.10.

What does the source list for `Cc1ccc2[nH]c(C(=O)N3CCC(CCO)CC3)cc2c1`?
concentration at 4 h [2]: < 100 nM; concentration at 1 h [3]: < 100 nM; pIC50 [1]: 7.43; Papp at 2 h [4]: > 30 ×10⁻⁶ cm/s; solubility [5]: > 100 µM; pIC50 [18]: 7.24

With `O=C(c1cc2ccccc2[nH]1)N1CCC(CCO)CC1` as the compound, how does the pIC50 [1] read?
The pIC50 was 8.35.
